Data reported in article PMC7366207 (Journal of Antimicrobial Chemotherapy, 2020).

How the values were obtained:
[1] = format: in vivo, human; settings: oral 30 mg/day, steady state
[2] = format: in vivo, human; settings: LATTE
Summary of the method: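 LATTE participants received oral drug 10, 30 or 60 mg once daily with two nucleoside analogues for 24 weeks, then with rilpivirine 25 mg daily to Week 72. Maximum on-treatment change from baseline in serum ALT and total bilirubin, regardless of dose, measured centrally as multiples of ULN. Linear regression on predicted UGT1A1/UGT1A9 activity, with covariates kept if P<0.05.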

[3] = Last oral lead-in cabotegravir trough; format: in vivo, human; settings: for Low-versus-normal fold-change between mean cabotegravir trough concentrations: last oral trough on Day 1 (oral 30 mg); for Mean cabotegravir trough concentration: last oral trough on Day 1
Summary of the method: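 Human PK in LATTE-2 (4-weekly arm): daily oral 30 mg plus abacavir/lamivudine for 20 weeks. Day 1 trough taken 20–28 h after the last home oral dose. Plasma drug measured by validated LC-MS (LLOQ 25 ng/mL). Predicted UGT1A1 activity: normal with no *6/*28/*37 (*36 counted as wild type), reduced with one copy, low with two. Fold-change taken as the ratio of mean troughs.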

UGT1A1 = settings: cited from earlier work
UGT1A9 = settings: cited from earlier work
[4] = system: uridine 5′-diphospho-glucuronosyltransferase (UGT); settings: cited from earlier work
[5] = cited from earlier work
[6] = oral dolutegravir 50 mg/day; same allele and activity definitions; cited from earlier work
cytochrome P450 3A4 = settings: cited from earlier work
[7] = fast versus normal predicted UGT1A9 activity
[8] = low versus normal predicted UGT1A1 activity
[9] = oral 10, 30 and 60 mg, fast versus normal predicted UGT1A9 activity
[10] = oral 10, 30 and 60 mg, low versus normal predicted UGT1A1 activity

Structure (SMILES): C[C@H]1CO[C@@H]2Cn3cc(C(=O)NCc4ccc(F)cc4F)c(=O)c(O)c3C(=O)N12 [cabotegravir]
- Association of predicted UGT1A9 activity with exposure measures [1]: not significantly associated
- Elevation in oral AUCtau associated with low predicted UGT1A1 activity [1]: 41%
- Elevation in oral Cmax associated with low predicted UGT1A1 activity [1]: 28%
- AUCtau, fold-change in exposure (fast versus normal) [1, 7]: 1.04 fold
- Cmax, fold-change in exposure (fast versus normal) [1, 7]: 1.03 fold
- Ctau, fold-change in exposure (fast versus normal) [1, 7]: 0.98 fold
- AUCtau, fold-change in exposure (low versus normal) [1, 8]: 1.41 fold
- Cmax, fold-change in exposure (low versus normal) [1, 8]: 1.28 fold
- Ctau, fold-change in exposure (low versus normal) [1, 8]: 1.50 fold
- ALT change from BL, fold-change (fast versus normal) [2, 9]: 1.68 fold
- Tbili change from BL, fold-change (fast versus normal) [2, 9]: 0.69 fold
- ALT maximum change from baseline, fold-change (low versus normal) [2, 10]: 0.68 fold
- Tbili maximum change from baseline, fold-change (low versus normal) [2, 10]: 2.45 fold
- Association of predicted UGT1A1 activity with maximum change in ALT ([2]; oral any dose): no significant association
- Participants with maximum on-treatment ALT elevation ≥3× ULN ([2]; among the 5 participants with Tbili increases of 1.5× ULN or greater): none
- Low-versus-normal fold-change between mean cabotegravir trough concentrations ([3]; 4 weekly group): 1.57 fold
- Mean cabotegravir trough concentration ([3]; 4 weekly group, low predicted UGT1A1 activity): 6.11 µg/mL
- Mean cabotegravir trough concentration ([3]; 4 weekly group, normal predicted UGT1A1 activity): 3.88 µg/mL
- Low-versus-normal fold-change between mean cabotegravir trough concentrations ([3]; 8 weekly arm): 1.19 fold
- Mean cabotegravir trough concentration ([3]; 8 weekly arm, low predicted UGT1A1 activity): 5.10 µg/mL
- Mean cabotegravir trough concentration ([3]; 8 weekly arm, normal predicted UGT1A1 activity): 4.28 µg/mL
- Effect on UGT1A1 expression or activity (UGT1A1): does not functionally affect UGT1A1 expression or activity
- Metabolism by UGT1A1 (UGT1A1): primarily metabolized by UGT1A1
- Metabolism by UGT1A9 (UGT1A9): minor contribution by UGT1A9
- Inhibition or induction of UGT [4]: not an inhibitor or inducer
- Aqueous solubility [5]: low aqueous solubility

Structure (SMILES): C[C@@H]1CCO[C@H]2Cn3cc(C(=O)NCc4ccc(F)cc4F)c(=O)c(O)c3C(=O)N12 [dolutegravir]
- Increase in AUCtau associated with low UGT1A1 activity [6]: 46%
- Increase in Cmax associated with low UGT1A1 activity [6]: 32%
- Contribution of cytochrome P450 3A4 to metabolism (cytochrome P450 3A4): ~30%
